The record followed here is ChEMBL document CHEMBL2331406, “In vitro activity of scorpiand-like azamacrocycle derivatives in promastigotes and intracellular amastigotes of Leishmania infantum and Leishmania braziliensis” (Eur J Med Chem, 2013).

Data set [1] can be described thus: Ratio of compound selectivity index to glucantime selectivity index for amastigote form of Leishmania infantum MCAN/ES/2001/UCM-10 infected in J774.2 cells over mouse J774.2 cells. The procedure, abridged:
(§1)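 J774.2 macrophages in MEM + 2 mM glutamine + 20% inactivated FCS were infected with stationary-phase promastigotes (10:1) for 24 h at 37 °C, 5% CO2. After washing, compounds were added at […] for 72 h. Amastigote reduction was scored in methanol-fixed, Giemsa-stained preparations; IC50 by regression; triplicates. SI = J774.2 IC50 (72 h flow cytometry)/amastigote IC50; ratio is versus Glucantime SI.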

Data set [2] relates to Leishmania braziliensis. The data set can be described thus: Antileishmanial activity against promastigote form of Leishmania braziliensis MHOM/BR/1975/M2904 assessed as electro-dense vesicles at IC25 concentration after 96 hrs by MET microscopic analysis. It is filed as functional. As to conditions: MHOM/BR/75/M2904. The procedure, abridged: (§2)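 Promastigotes at 5 × 10^5 cells/mL in MTL medium with compound at IC25 for 96 h. Ultrastructure examined by transmission electron microscopy against untreated control parasites.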

A further data set has as its system J774.2. Kind of data set: Cytotoxicity against mouse J774.2 cells after 72 hrs by PI-staining based flow cytometric analysis. It is filed as cell-based. As to conditions: J774.2, 72 h. The procedure, abridged:
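J774.2 macrophages (ECACC 91051511, female BALB/c mouse tumour) treated 72 h with 100, 50, 25, 10 and 1 of compound. Propidium iodide then fluorescein diacetate each added for 10 min at 28 °C in the dark. Cells pelleted at 400g, washed in PBS and analysed by flow cytometry. Viability % vs control; IC50 by linear regression of Kc values.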
A general note: Flow cytometry measures light scatter and fluorescence of single cells or particles in a stream.

Data set [3] can be described thus: Selectivity index, ratio of IC50 for mouse J774.2 cells to IC50 for axenic amastigote form of Leishmania braziliensis MHOM/BR/1975/M2904. It is filed as toxicity. The procedure, abridged:
(§3)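 Axenic amastigotes obtained by 3-day promastigote transformation in supplemented M199 + 10% heat-inactivated FCS, pH 5.4, 37 °C. […] Host toxicity: J774.2, 72 h, PI/FDA flow cytometry. SI = macrophage IC50/axenic amastigote IC50; ratio is compound SI over Glucantime SI.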

The nature of data set [4]: Selectivity index, ratio of IC50 for mouse J774.2 cells to IC50 for axenic amastigote form of Leishmania infantum MCAN/ES/2001/UCM-10. It counts as toxicity. The procedure, abridged: as §3
Data set [5] deals with Leishmania braziliensis. The data set can be described thus: Antileishmanial activity against axenic amastigote form of Leishmania braziliensis MHOM/BR/1975/M2904 after 72 hrs by haemocytometric analysis. It counts as functional, MHOM/BR/75/M2904. The procedure, abridged: (§4)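 Axenic amastigotes made by culturing promastigotes 3 days at 37 °C in M199 with 10% heat-inactivated FCS plus organic acids, amino acids, sucrose, bicarbonate, MES, haemin and gentamicin, pH 5.4. Compound effect counted in a Neubauer haemocytometer chamber. IC50 by linear regression of Kc values at 1, 10, 25, 50 and 100.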

The test system of data set [6] is Leishmania braziliensis. Kind of data set: Antileishmanial activity against promastigote form of Leishmania braziliensis MHOM/BR/1975/M2904 assessed as mortality at IC25 concentration after 96 hrs by MET microscopic analysis. It counts as functional. The note with it: MHOM/BR/75/M2904. The procedure, abridged:
as §2

The nature of data set [7]: Selectivity index, ratio of IC50 for mouse J774.2 cells to IC50 for promastigote form of Leishmania infantum MCAN/ES/2001/UCM-10. It counts as toxicity. The procedure, abridged:
(§5)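 J774.2 toxicity: 72 h at the same concentrations, viability by flow cytometry with propidium iodide/fluorescein diacetate; IC50 by linear regression. SI = macrophage IC50/parasite IC50; ratio is compound SI over Glucantime SI.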

Data set [8] can be described thus: Ratio of compound selectivity index to glucantime selectivity index for amastigote form of Leishmania braziliensis MHOM/BR/1975/M2904 infected in J774.2 cells over mouse J774.2 cells. The procedure, abridged: as §1
The subject of data set [9] is Leishmania braziliensis. The data set can be described thus: Antileishmanial activity against promastigote form of Leishmania braziliensis MHOM/BR/1975/M2904 assessed as empty cytoplasmic at IC25 concentration after 96 hrs by MET microscopic analysis. It counts as functional. As to conditions: MHOM/BR/75/M2904. The procedure, abridged: as §2
In data set [10] the test system is Leishmania braziliensis. The data set can be described thus: Antileishmanial activity against amastigote form of Leishmania braziliensis MHOM/BR/1975/M2904 infected in J774.2 cells after 72 hrs by haemocytometric analysis. It is filed as functional, cell-based, MHOM/BR/75/M2904. The procedure, abridged: (§6)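 J774.2 macrophages grown in MEM with 2 mM glutamine and 20% inactivated FCS at 37 °C in 5% CO2. Infected with stationary-phase promastigotes at 10:1 for 24 h, then washed free of non-phagocytosed parasites. Compounds at 1, 10, 25, 50 and 100 for 72 h. Amastigotes counted on methanol-fixed, Giemsa-stained preparations and % reduction taken vs untreated. IC50 by linear regression of Kc values; three separate determinations.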

Data set [11] has as its system Leishmania infantum. Kind of data set: Antileishmanial activity against promastigote form of Leishmania infantum MCAN/ES/2001/UCM-10 after 72 hrs by haemocytometric analysis. It is filed as functional, organism-based. The procedure, abridged:
(§7)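 Promastigotes grown at 28 °C in MTL medium with 10% inactivated FCS. Compounds in DMSO (0.1%), diluted in culture medium to 100, 50, 25, 10 and 1. Cells counted at 72 h in a Neubauer haemocytometric chamber. IC50 (50% inhibition) by linear regression of Kc values.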

Data set [12] relates to Leishmania braziliensis. Kind of data set: Antileishmanial activity against promastigote form of Leishmania braziliensis MHOM/BR/1975/M2904 after 72 hrs by haemocytometric analysis. It is filed as functional. As to conditions: MHOM/BR/75/M2904, 72 h. The procedure, abridged:
as §7

Data set [13] in a line: Ratio of compound selectivity index to glucantime selectivity index for axenic amastigote form of Leishmania infantum MCAN/ES/2001/UCM-10 over mouse J774.2 cells. The procedure, abridged: as §3
Data set [14] is described as follows: Selectivity index, ratio of IC50 for mouse J774.2 cells to IC50 for promastigote form of Leishmania braziliensis MHOM/BR/1975/M2904. It counts as toxicity.
The nature of data set [15]: Ratio of compound selectivity index to glucantime selectivity index for promastigote form of Leishmania infantum MCAN/ES/2001/UCM-10 over mouse J774.2 cells. The procedure, abridged: as §5
Data set [16] is described as follows: Selectivity index, ratio of IC50 for mouse J774.2 cells to IC50 for amastigote form of Leishmania braziliensis MHOM/BR/1975/M2904 infected in J774.2 cells. It is filed as toxicity, cell-based. The procedure, abridged:
as §1

Data set [17] can be described thus: Ratio of compound selectivity index to glucantime selectivity index for axenic amastigote form of Leishmania braziliensis MHOM/BR/1975/M2904 over mouse J774.2 cells. The procedure, abridged: as §3
In data set [18] the test system is Leishmania infantum. Kind of data set: Antileishmanial activity against axenic amastigote form of Leishmania infantum MCAN/ES/2001/UCM-10 after 72 hrs by haemocytometric analysis. It is filed as functional, organism-based. The procedure, abridged: as §4
Data set [19] can be described thus: Ratio of compound selectivity index to glucantime selectivity index for promastigote form of Leishmania braziliensis MHOM/BR/1975/M2904 over mouse J774.2 cells.
A short description of data set [20]: Selectivity index, ratio of IC50 for mouse J774.2 cells to IC50 for amastigote form of Leishmania infantum MCAN/ES/2001/UCM-10 infected in J774.2 cells. It counts as toxicity, cell-based. The procedure, abridged: as §1
Data set [21] concerns Leishmania infantum. Kind of data set: Antileishmanial activity against amastigote form of Leishmania infantum MCAN/ES/2001/UCM-10 infected in J774.2 cells after 72 hrs by haemocytometric analysis. It counts as functional, organism-based. The procedure, abridged:
as §6

Data set [22] concerns Leishmania braziliensis. Kind of data set: Antileishmanial activity against promastigote form of Leishmania braziliensis MHOM/BR/1975/M2904 assessed as cytoplasmic alterations at IC25 concentration after 96 hrs by MET microscopic analysis. It counts as functional. The note with it: MHOM/BR/75/M2904. The procedure, abridged:
as §2

The subject of data set [23] is Leishmania braziliensis. Kind of data set: Antileishmanial activity against promastigote form of […] MHOM/BR/1975/M2904 infected in J774.2 cells assessed as inhibition of number of amastigotes per host cell at IC25 concentration incubated for 12 hrs followed by compound washout measured after 48 hrs by microscopic analysis. It is filed as functional. The note with it: MHOM/BR/75/M2904. The procedure, abridged: (§8)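 J774.2 cells seeded at 1 × 10^4 cells/well on coverslips and cultured 2 days. Infected with promastigotes at 10:1 with drug at IC25 added immediately, for 12 h at 37 °C in 5% CO2. Parasites and drug washed out, then grown 10 days with washing and fresh medium every 48 h. On methanol-fixed, Giemsa-stained slides, % infected cells and amastigotes per infected cell scored from more than 200 host cells. Three determinations.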

Data set [24] relates to Leishmania infantum. The data set can be described thus: Antileishmanial activity against promastigote form of Leishmania infantum MCAN/ES/2001/UCM-10 infected in J774.2 cells assessed as inhibition of infection in host cells at IC25 concentration incubated for 12 hrs followed by compound washout measured after 48 hrs by microscopic analysis. It counts as functional. The procedure, abridged:
as §8

The test system of data set [25] is Leishmania braziliensis. Kind of data set: Antileishmanial activity against promastigote form of […] Leishmania braziliensis MHOM/BR/1975/M2904 infected in J774.2 cells assessed as inhibition of infection in host cells at IC25 concentration incubated for 12 hrs […] by microscopic analysis. The note with it: MHOM/BR/75/M2904. It is filed as functional.

For data set [26], the system named is Leishmania infantum. The data set can be described thus: Antileishmanial activity against promastigote form of Leishmania infantum MCAN/ES/2001/UCM-10 infected in J774.2 cells assessed as inhibition of number of amastigotes per host cell at IC25 concentration incubated for 12 hrs followed by compound washout measured after 48 hrs by microscopic analysis. It is filed as functional. The procedure, abridged:
as §8

Where [27] appears, read: J774.2 cells, read-out: Ratio IC50.
Where [28] appears, read: Leishmania infantum, MCAN/ES/2001/UCM-10, 72 h.

Activity calls are given as the source filed them. The rule behind the calls is not given here.

In the case of `Br.NCCCNCCN1CCNCc2cccc(n2)CNCC1`, the Ratio was found to be 10 in [1]; 14 in [8]; 15 in data set [13]; 11 in data set [15]; 14 in data set [17]; 24 in data set [19]. For the same molecule, the outcome with Leishmania braziliensis [2], in the data set with Leishmania braziliensis [6], in the data set on Leishmania braziliensis [9] and in the data set on Leishmania braziliensis [22] was Active. Further, the IC50 in the data set on J774.2 is 220 µM; with Leishmania braziliensis [5] (Leishmania braziliensis, MHOM/BR/75/M2904, 72 h), 31.4 µM; with Leishmania braziliensis [10] (Leishmania braziliensis, MHOM/BR/75/M2904, J774.2, 72 h) it was 19.1 µM; with Leishmania infantum [11] (setting [28]), 24.2 µM; with Leishmania braziliensis [12] it was 15.5 µM; in the data set with Leishmania infantum [18] (setting [28]), 29.8 µM. This molecule gave an IC50 in the data set with Leishmania infantum [21] (Leishmania infantum, MCAN/ES/2001/UCM-10, J774.2, 72 h) of 44.9 µM. The selectivity ratio in [3] (setting [27]) was 7; in [4] (setting [27]), 7.4; in data set [7] (setting [27]) it was 9.1; in data set [14] (setting [27]), 14.2; in data set [16] (setting [27]), 11.5; in data set [20] (setting [27]) it was 4.9.
For “MEGLUMINE ANTIMONATE [listing 1 of 2 here]”, the “Ratio IC50” value in [3] is on record as 0.5; in data set [4], 0.5; in data set [7], 0.8; in data set [14], 0.6; in data set [16] it was 0.8; in [20] it was 0.5. Further, the IC50 came out at 30.9 µM in the data set on Leishmania braziliensis [5]; 19.7 µM in the data set with Leishmania braziliensis [10] (j774.2); 18 µM in the data set with Leishmania infantum [11]; 31 µM in the data set on Leishmania infantum [18]; 30.8 µM in the data set on Leishmania infantum [21] (j774.2).
With “MEGLUMINE ANTIMONATE [listing 2 of 2 here]”, the inhibition in the data set on Leishmania braziliensis [23] is 37%; in the data set on Leishmania infantum [24] it was 24%; in the data set on Leishmania braziliensis [25] it was 22%; in the data set on Leishmania infantum [26] it was 30%.

What is called IC50 is the concentration needed to halve the response being measured. Low values mean greater potency, high ones weaker potency. By inhibition is commonly meant the share of the control response that was lost under treatment.
